Results taken from ChEMBL document CHEMBL5678802, “Small-molecule p21-activated kinase inhibitor PF-3758309 is a potent inhibitor of oncogenic signaling and tumor growth” (Proc Natl Acad Sci U S A, 2010).

Assays:
[1] = biological target: Protein kinase C beta type (Homo sapiens, UniProt P05771); assay: Inhibition of human PKCbeta1 assessed as inhibition constant in presence of ATP
COLO 320DM = assay: Inhibition of anchorage independent cell growth in human COLO 320DM cells incubated for 6 days by Alamar blue reagent based fluorescence plate reader analysis; format: functional; details: 144 h
T84 = assay: Antiproliferative activity against human T84 cells assessed as inhibition of cell proliferation incubated for 3 days by CellTiter-Glo Luminescent Cell Viability Assay; format: functional, cell-based; details: T84, 72 h
How it was run: (§1)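 Cells of each line were plated in 384-well plates on day 1 and exposed to compound from day 2 for 3 days. On day 5 all medium was aspirated. Viable cell number was read by CellTiter-Glo luminescence, which quantifies cellular ATP.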

NCI-H1395 = assay: Antiproliferative activity against human NCI-H1395 cells assessed as inhibition of cell proliferation incubated for 3 days by CellTiter-Glo Luminescent Cell Viability Assay; format: functional, cell-based; details: NCI-H1395, 72 h
How it was run: (§2)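 Cancer cell lines seeded in 384-well plates on day 1; compound added on day 2 and left for 3 days. On day 5 all medium was aspirated, and viable cells were quantified by CellTiter-Glo luminescence, which measures cellular ATP. Dose-dependent effects on proliferation were determined.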

NCI-H1437 = assay: Inhibition of anchorage independent cell growth in human NCI-H1437 cells incubated for 6 days by Alamar blue reagent based fluorescence plate reader analysis; format: functional; details: NCI-H1437, 144 h
[2] = biological target: RAC-gamma serine/threonine-protein kinase (Homo sapiens, UniProt Q9Y243); assay: Inhibition of human AKT3 assessed as inhibition constant in presence of ATP
Sequence of RAC-gamma serine/threonine-protein kinase (Q9Y243 whole entry): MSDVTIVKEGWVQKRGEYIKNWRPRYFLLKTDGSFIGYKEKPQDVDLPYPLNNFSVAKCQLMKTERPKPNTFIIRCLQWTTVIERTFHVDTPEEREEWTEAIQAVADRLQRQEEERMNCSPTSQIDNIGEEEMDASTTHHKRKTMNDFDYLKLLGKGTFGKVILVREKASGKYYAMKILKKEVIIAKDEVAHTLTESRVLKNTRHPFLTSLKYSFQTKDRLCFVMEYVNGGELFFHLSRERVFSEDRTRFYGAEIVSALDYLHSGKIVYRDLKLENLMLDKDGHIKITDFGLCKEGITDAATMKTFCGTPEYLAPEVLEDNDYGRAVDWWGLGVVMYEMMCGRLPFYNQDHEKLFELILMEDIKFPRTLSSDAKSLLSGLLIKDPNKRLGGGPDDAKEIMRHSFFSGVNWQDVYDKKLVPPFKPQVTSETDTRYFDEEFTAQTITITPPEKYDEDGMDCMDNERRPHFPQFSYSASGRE

Hs 766 = assay: Antiproliferative activity against human Hs766T cells assessed as inhibition of cell proliferation incubated for 3 days by CellTiter-Glo Luminescent Cell Viability Assay; format: functional, cell-based; details: Hs 766, 72 h; how it was run: as §2
NCI-H1703 = assay: Antiproliferative activity against human NCI-H1703 cells assessed as inhibition of cell proliferation incubated for 3 days by CellTiter-Glo Luminescent Cell Viability Assay; format: functional, cell-based; details: NCI-H1703, 72 h; how it was run: as §1
NCI-H526 = assay: Antiproliferative activity against human NCI-H526 cells assessed as inhibition of cell proliferation incubated for 3 days by CellTiter-Glo Luminescent Cell Viability Assay; format: functional, cell-based; details: NCI-H526, 72 h; how it was run: as §1
BXPC-3 = assay: Antiproliferative activity against human BXPC-3 cells assessed as inhibition of cell proliferation incubated for 3 days by CellTiter-Glo Luminescent Cell Viability Assay; format: functional, cell-based; details: BXPC-3, 72 h; how it was run: as §2
HCT-15 = assay: Antiproliferative activity against human HCT-15 cells assessed as inhibition of cell proliferation incubated for 3 days by CellTiter-Glo Luminescent Cell Viability Assay; format: functional, cell-based; details: HCT-15, 72 h; how it was run: as §2
[3] = In vivo inhibition of PAK4 in nude mouse xenografted with human HCT-116 cells assessed as reduction in phosphorylated GEF-H1 level at 1.1 to 3.3 mg/kg, sc administered for 6 days by ELISA relative to control; format: functional; set-up: scale not given: the % may be the effect or the level left; details: dose 1.1-3.3 mg/kg, time 6 day
HCT-116 [4] = assay: Antitumor activity against human HCT-116 cells xenografted in nude mouse assessed as inhibition of [3H]FLT uptake at 25 mg/kg, po administered once a day for 6 day and measured after 2 hrs post [3H]FLT administration by scintillation counter analysis relative to control; format: functional; details: HCT-116, 144 h
How it was run: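 HCT116 xenograft mice (tumors 300–350 mm3, n = 5 per group) received oral vehicle or compound, with harvests on days 2, 3 and 6. Isoflurane-anesthetized mice were given [3H]FLT (15 nCi/g, i.p.) 2 h before killing. Tumor and liver were weighed, solubilized and scintillation-counted. SUV = C/(ID/W), and uptake is reported as the tumor-to-liver SUV ratio.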

[5] = biological target: Serine/threonine-protein kinase N1 (Homo sapiens) (UniProt Q16512); assay: Inhibition of human PRK1 in presence of ATP relative to control; details: concentration not given here
Sequence of Serine/threonine-protein kinase N1 (Homo sapiens) (Q16512 2-942 limits assumed): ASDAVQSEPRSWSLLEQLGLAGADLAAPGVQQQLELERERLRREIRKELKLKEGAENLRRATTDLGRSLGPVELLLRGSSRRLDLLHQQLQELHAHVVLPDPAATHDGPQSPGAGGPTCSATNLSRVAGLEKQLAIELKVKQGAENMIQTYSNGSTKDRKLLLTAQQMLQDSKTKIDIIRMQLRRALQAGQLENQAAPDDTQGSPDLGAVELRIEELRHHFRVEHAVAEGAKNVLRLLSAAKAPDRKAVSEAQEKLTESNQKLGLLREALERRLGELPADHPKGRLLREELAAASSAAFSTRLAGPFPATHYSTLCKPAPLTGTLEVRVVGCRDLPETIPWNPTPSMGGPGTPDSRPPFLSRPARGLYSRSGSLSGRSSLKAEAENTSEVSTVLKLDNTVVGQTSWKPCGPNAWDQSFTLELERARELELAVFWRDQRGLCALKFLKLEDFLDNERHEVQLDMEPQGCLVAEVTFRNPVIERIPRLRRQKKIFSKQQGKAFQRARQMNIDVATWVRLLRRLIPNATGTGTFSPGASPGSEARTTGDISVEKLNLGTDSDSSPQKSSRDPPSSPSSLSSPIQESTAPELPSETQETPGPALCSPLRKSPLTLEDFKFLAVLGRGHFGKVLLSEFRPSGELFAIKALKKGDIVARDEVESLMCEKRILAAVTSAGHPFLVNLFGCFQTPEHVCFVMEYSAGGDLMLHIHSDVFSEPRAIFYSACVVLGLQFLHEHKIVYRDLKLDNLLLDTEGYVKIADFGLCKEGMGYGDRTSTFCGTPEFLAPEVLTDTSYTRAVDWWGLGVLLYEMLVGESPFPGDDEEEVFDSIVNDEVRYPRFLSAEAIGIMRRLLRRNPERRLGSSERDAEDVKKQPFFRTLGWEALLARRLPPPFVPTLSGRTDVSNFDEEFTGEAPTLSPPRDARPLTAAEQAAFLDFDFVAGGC

COLO 205 [6] = assay: Inhibition of anchorage independent cell growth in human COLO 205 cells incubated for 6 days by Alamar blue reagent based fluorescence plate reader analysis; format: functional; details: COLO 205, 144 h
How it was run: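 Soft-agar colony formation: bottom layer 0.5% agar (2× DMEM with 1% agarose, 1:1), top layer 0.35% agar holding 4,000 cells; layers set 20–30 min at room temperature, then 1× DMEM containing compound added on top. Incubated 6 days; Alamar blue added and fluorescence read at 540 nm.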

COLO 205 [7] = assay: Antitumor activity against human COLO 205 cells xenografted in nude mouse assessed as tumor growth inhibition at 20 mg/kg, po administered once daily for 9 to 18 days relative to control; format: functional; details: time 9-18 day, read-out: TGI
How it was run: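 Tumor cells were implanted s.c. into the right flank of female nu/nu nude mice aged 6–8 weeks. Animals were randomized into treatment groups once tumors were established (example: day 8 postimplant, about 170 mm3, animals >22 g). Compound in 0.5% methylcellulose was given by oral gavage. Tumors were measured with calipers two to three times per week.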

HCT-116 [8] = assay: Induction of cell cycle arrest in human HCT-116 cells assessed as accumulation of cells at G0/G1 phase at 100 nM measured after 48 hrs by fluorescence activated cell sorter analysis (reference value: 50.74%); format: functional
[9] = biological target: AMP-activated protein kinase (AMPK) alpha-1/beta-1/gamma-1 (Homo sapiens, UniProt P54619+Q13131+Q9Y478); assay: Inhibition of human AMPK alpha1/beta1/gamma1 in presence of ATP; format: protein-complex assay
Sequence of AMP-activated protein kinase (AMPK) alpha-1/beta-1/gamma-1 (P54619 whole entry): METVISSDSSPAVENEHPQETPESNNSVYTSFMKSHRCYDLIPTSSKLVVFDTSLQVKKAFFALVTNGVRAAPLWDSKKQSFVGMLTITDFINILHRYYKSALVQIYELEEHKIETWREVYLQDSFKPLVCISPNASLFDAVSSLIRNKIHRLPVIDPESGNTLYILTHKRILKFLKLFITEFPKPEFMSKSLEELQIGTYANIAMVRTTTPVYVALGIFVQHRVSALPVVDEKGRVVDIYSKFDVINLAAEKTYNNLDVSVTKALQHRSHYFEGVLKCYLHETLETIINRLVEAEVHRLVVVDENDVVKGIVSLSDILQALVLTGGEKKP
Sequence of AMP-activated protein kinase (AMPK) alpha-1/beta-1/gamma-1 (Q9Y478 whole entry): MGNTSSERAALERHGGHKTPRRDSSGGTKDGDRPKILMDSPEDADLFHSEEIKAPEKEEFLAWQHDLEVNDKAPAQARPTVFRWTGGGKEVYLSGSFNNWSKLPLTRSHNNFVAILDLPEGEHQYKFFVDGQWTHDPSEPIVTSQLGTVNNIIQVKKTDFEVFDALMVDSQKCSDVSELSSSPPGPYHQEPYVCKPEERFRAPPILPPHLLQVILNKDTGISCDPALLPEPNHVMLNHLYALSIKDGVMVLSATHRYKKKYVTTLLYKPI
Sequence of AMP-activated protein kinase (AMPK) alpha-1/beta-1/gamma-1 (Q13131 whole entry): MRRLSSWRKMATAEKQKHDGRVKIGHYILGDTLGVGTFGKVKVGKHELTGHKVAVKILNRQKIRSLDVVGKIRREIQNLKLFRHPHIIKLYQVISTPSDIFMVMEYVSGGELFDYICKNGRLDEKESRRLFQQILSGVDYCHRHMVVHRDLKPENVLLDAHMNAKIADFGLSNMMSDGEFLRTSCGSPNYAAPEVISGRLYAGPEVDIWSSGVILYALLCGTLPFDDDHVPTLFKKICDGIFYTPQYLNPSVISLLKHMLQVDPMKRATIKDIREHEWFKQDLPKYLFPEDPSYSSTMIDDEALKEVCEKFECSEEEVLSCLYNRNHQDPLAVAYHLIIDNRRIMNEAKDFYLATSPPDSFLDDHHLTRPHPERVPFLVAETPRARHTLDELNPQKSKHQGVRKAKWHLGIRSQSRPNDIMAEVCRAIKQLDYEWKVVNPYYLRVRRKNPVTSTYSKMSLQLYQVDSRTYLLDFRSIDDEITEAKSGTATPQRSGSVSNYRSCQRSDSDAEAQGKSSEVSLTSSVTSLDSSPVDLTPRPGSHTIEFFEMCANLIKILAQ

NCI-H1975 = assay: Antiproliferative activity against human NCI-H1975 cells assessed as inhibition of cell proliferation incubated for 3 days by CellTiter-Glo Luminescent Cell Viability Assay; format: functional, cell-based; details: NCI-H1975, 72 h
How it was run: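 Cancer cell lines seeded in 384-well plates on day 1; compound added on day 2 and incubated 3 days. On day 5 media aspirated and viable cells quantified by ATP content using CellTiter-Glo luminescence; dose-dependent proliferation effects determined.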

[10] = biological target: Serine/threonine-protein kinase Chk2 (Homo sapiens, UniProt O96017); assay: Inhibition of human CHK2 in presence of ATP relative to control; details: concentration not given here
Sequence of Serine/threonine-protein kinase Chk2 (O96017 whole entry): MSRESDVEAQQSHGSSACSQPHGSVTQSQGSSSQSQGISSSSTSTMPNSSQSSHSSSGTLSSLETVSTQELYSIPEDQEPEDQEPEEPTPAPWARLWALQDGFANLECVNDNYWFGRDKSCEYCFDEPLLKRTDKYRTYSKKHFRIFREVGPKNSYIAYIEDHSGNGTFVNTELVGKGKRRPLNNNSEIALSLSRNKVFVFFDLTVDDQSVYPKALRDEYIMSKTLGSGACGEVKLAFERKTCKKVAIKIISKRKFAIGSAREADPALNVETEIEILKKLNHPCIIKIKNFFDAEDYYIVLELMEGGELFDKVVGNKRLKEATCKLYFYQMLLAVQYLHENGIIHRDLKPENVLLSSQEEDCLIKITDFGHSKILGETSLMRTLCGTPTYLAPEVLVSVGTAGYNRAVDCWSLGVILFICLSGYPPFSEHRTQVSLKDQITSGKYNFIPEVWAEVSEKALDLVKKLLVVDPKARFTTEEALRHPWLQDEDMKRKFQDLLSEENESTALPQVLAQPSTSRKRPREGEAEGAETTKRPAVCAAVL

[11] = Antiproliferative activity against human 184A1 cells assessed as inhibition of cell proliferation incubated for 3 days by CellTiter-Glo Luminescent Cell Viability Assay; format: functional, cell-based; details: 184A1, 72 h; how it was run: as §2
HCT-116 [12] = assay: Antitumor activity against human HCT-116 cells xenografted in nude mouse assessed as tumor growth inhibition at 1.1 mg/kg administered via pump for 9 days relative to control; format: functional; details: HCT-116, 216 h, time 9 day, read-out: TGI
HCT-116 [13] = assay: Induction of cell cycle arrest in human HCT-116 cells assessed as accumulation of cells at sub G1 phase at 100 nM measured after 48 hrs by fluorescence activated cell sorter analysis (reference value: 1.84%); format: functional
MDA-MB-436 = assay: Antiproliferative activity against human MDA-MB-436 cells assessed as inhibition of cell proliferation incubated for 3 days by CellTiter-Glo Luminescent Cell Viability Assay; format: functional, cell-based; details: MDA-MB-436, 72 h; how it was run: as §2
SW-403 = assay: Antiproliferative activity against human SW403 cells assessed as inhibition of cell proliferation incubated for 3 days by CellTiter-Glo Luminescent Cell Viability Assay; format: functional, cell-based; details: SW-403, 72 h; how it was run: as §1

Sequence of Protein kinase C beta type (P05771 whole entry): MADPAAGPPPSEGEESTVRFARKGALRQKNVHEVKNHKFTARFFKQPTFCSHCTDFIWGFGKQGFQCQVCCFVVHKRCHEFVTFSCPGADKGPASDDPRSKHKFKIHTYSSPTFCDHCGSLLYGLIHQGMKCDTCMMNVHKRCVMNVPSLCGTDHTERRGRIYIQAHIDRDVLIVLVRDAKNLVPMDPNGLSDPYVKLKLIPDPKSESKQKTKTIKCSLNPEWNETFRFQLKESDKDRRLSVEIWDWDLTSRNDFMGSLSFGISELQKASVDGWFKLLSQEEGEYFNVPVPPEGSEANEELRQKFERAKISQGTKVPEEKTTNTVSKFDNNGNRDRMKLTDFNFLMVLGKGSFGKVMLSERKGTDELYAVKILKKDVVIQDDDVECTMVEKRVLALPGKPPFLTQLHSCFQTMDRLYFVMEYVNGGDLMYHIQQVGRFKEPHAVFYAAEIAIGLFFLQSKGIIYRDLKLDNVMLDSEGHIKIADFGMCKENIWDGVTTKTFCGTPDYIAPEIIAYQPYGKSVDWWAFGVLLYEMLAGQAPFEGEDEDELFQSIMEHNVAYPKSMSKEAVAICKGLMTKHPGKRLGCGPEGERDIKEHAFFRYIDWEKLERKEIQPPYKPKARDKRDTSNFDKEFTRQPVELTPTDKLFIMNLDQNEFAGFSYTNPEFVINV

Ki [1]: 185 nM | IC50 (COLO 320DM): 373 nM | IC50 (NCI-H1395): 6.4 nM | IC50 (NCI-H1437): 4.8 nM | Ki [2]: 172 nM | IC50 (NCI-H1703): 4.4 nM | IC50 (NCI-H526): 1.4 nM | IC50 (BXPC-3): 39 nM | IC50 (HCT-15): 10000 nM | inhibition [5]: 86% | IC50 (COLO 205 [6]): 140 nM | IC50 [9]: 1 nM | IC50 (NCI-H1975): 17 nM | inhibition [10]: 103% | IC50 (MDA-MB-436): 0.79 nM | IC50 (SW-403): 2.2 nM
Structure (SMILES): Cc1nc(Nc2n[nH]c3c2CN(C(=O)N[C@H](CN(C)C)c2ccccc2)C3(C)C)c2sccc2n1 [PF-03758309]
IC50 (T84): 89 nM | IC50 (Hs 766): 416 nM | Activity [3]: 54% | inhibition in vivo at 25 mg/kg (HCT-116 [4]): 43.1% | inhibition in vivo at 20 mg/kg (COLO 205 [7]): 106% | Activity (HCT-116 [8]): 49.41% | IC50 [11]: 0.83 nM | inhibition in vivo at 1.1 mg/kg (HCT-116 [12]): 104% | Activity (HCT-116 [13]): 12.43%
